HEK293 NFkB inh: lowers PMA/ionomycin-induced NF-kB signal in HEK293 cells; inhibition, % at 3 µM; HEK-293 NF-kB luciferase reporter, luminescence; 62,000 compounds, 0.21% hits; AID 465;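 active = inhibition above the mean of all tested compounds plus 3 SD, cut at about 40% in these data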;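 note: 0% = stimulated DMSO wells and 100% = 10 µM reference inhibitor 5653914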
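System – HEK-293 cells with stable firefly luciferase reporter driven by four HIV NF-kB elements · Doses – one dose, 3 µM · Schedule – 1 h compound pre-incubation, 16 h PMA/ionomycin at 37 °C · Technique – luminescence from luciferase substrate reagent · Measure – percent inhibition normalized per plate to DMSO and reference-inhibitor controls · Replicates – tested once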
M1 agonist: activates the M1 muscarinic receptor. B-score at 10 µM. CHO-M1 cells, Fluo-4 calcium fluorescence, agonist mode; hits give high values. 64,000 compounds, 3% hits;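 active = fluorescence rise, raw or as B-score row- and column-corrected plate score, outside the 99.7% band of its plate's samples, either direction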
M1 antagonist: antagonists of rat M1 muscarinic receptor. P08482. CHO-M1 cells, Fluo-4 calcium, ACh EC80 antagonist mode; hits give low values. B-score at 10 µM. 64,000 compounds, 3.4% hits;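 active = calcium fluorescence response, raw or row-and-column corrected B-score, differing from the plate sample mean either way at a set confidence level, mostly lower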
D1 allo mod: allosteric modulators of human D1 dopamine receptor. P21728. HEK293 D1, CRE-luciferase, dopamine EC30 potentiation; actives deviate in either direction. B-score at 10 µM. 58,000 compounds, 5.9% hits. AID 641;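 active = luminescence count or its row- and column-corrected plate score outside the 99.7% band of the plate's sample wells, on either side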
Jurkat viability: cytotoxicity toward Jurkat cells | 56,000 compounds, 1.2% hits | AID 463 | Jurkat E6.1 viability, ATP luminescence, 48 h | inhibition, % at 4 µM;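 active = inhibition above the mean inhibition of all tested compounds plus 3 SD, cut at about 28% in these data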
hDAT+cocaine: changed human dopamine transporter uptake under cocaine IC80; Q01959; LLC-PK1 hDAT cells, [14C]-dopamine uptake with cocaine IC80; actives deviate in either direction; AID 449768; 110,000 compounds, 1.3% hits; B-score at 10 µM;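 active = Z score or B-score, a plate-position-corrected score, falls beyond the plate's 99.7% confidence bounds, in either direction; inactive = both scores lie inside the 99.7% bounds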;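 note: scored against the spread of the other compound wells on the same plate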
Target sequence (Q01959 whole entry, looked up): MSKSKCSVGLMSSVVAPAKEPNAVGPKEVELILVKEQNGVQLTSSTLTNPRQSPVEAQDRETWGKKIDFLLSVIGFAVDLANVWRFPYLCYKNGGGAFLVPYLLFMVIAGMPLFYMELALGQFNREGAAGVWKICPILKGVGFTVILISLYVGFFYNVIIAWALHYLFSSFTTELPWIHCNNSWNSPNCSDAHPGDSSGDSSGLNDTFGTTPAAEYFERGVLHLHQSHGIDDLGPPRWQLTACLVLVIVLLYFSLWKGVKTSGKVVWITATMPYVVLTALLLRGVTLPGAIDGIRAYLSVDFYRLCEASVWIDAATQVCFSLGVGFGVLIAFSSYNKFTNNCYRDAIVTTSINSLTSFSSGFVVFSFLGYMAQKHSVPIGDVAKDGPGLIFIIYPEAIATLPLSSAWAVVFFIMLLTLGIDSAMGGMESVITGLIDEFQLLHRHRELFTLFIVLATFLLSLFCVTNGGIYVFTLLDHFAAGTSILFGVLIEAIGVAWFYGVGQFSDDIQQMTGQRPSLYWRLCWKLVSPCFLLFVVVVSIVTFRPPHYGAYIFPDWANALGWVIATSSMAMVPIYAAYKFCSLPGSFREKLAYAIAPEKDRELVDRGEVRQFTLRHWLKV
The depositor's hits bear a star. Sampled rows, rich in hits. Any-hit rate of the full collection: about 7.6%.

What do the screens show for `CCCc1nnc(NC(=O)CSc2ncn[nH]2)s1`?
HEK293 NFkB inh: 5; M1 agonist: -0.14; M1 antagonist: -0.62; D1 allo mod: -0.045; Jurkat viability: 7; hDAT+cocaine: -0.36

What do the screens show for `Cc1ccc2c(c1)nnn2C1CCN(S(=O)(=O)c2ccc3ccccc3c2)CC1`?
hDAT+cocaine: 0.066

Results for Cc1ccsc1C=Nc1ccc(O)cc1 ?
HEK293 NFkB inh: 16; M1 agonist: -0.41; M1 antagonist: 0.18; D1 allo mod: 0.04; Jurkat viability: 48*; hDAT+cocaine: 0.012

Results for O=c1[nH]c(Nc2ccccc2)cc2cc(Br)ccc12 ?
hDAT+cocaine: -0.69

What do the screens show for `CCOC(=O)c1cc2sccc2n1CC(=O)OC`?
hDAT+cocaine: 0.7

How did Cc1ccc2[nH]c(=O)c(CN(Cc3ccco3)C(=O)c3cccs3)cc2c1 do in these assays?
HEK293 NFkB inh: 1; M1 agonist: 0.57; M1 antagonist: -1.5; D1 allo mod: -1.1; Jurkat viability: -1; hDAT+cocaine: 0.0054

What do the screens show for `CCn1c(Cc2ccccc2)nnc1SCC(=O)Nc1ccc(N2CCOCC2)c(Cl)c1`?
HEK293 NFkB inh: 17; M1 agonist: 0.034; M1 antagonist: -0.68; D1 allo mod: 0.6; Jurkat viability: 0; hDAT+cocaine: 0.82

What do the screens show for `CN(CC1CCCO1)S(=O)(=O)c1ccc(C(=O)Nc2nc3cc4c(cc3s2)OCO4)cc1` (stereo not drawn)?
HEK293 NFkB inh: 18; M1 agonist: -0.46; M1 antagonist: -1.3; D1 allo mod: -4.4*; Jurkat viability: 18

What do the screens show for `O=C(O)CCCC(=O)NCCc1ccncc1`?
HEK293 NFkB inh: 22; M1 agonist: 0.068; M1 antagonist: 0.23; D1 allo mod: -0.17; hDAT+cocaine: 0.052

How did Cc1ccc2c(c1)CCCN2C(=O)c1ccncc1 do in these assays?
HEK293 NFkB inh: 12; M1 agonist: 0.83; M1 antagonist: 0.43; D1 allo mod: 1.5; Jurkat viability: -4; hDAT+cocaine: -0.48

Results for CC1(CC(=O)N/N=C/c2ccc(OCc3ccc(Cl)cc3Cl)cc2)OCCCO1 ?
hDAT+cocaine: 3.4*

Results for COc1ccccc1NC(=O)NCCCN1CCN(c2cccc(Cl)c2)CC1 ?
HEK293 NFkB inh: 16; M1 agonist: -0.77; M1 antagonist: -0.29; D1 allo mod: -4.2*; Jurkat viability: -4; hDAT+cocaine: -1.6

What do the screens show for `CCCn1c(=O)c2ccccc2n2c(SCC(=O)c3ccc(CC)cc3)nnc12`?
hDAT+cocaine: 0.5

Results for CCC(C)Nc1nc2c(c(=O)n(C)c(=O)n2C)n1Cc1cccc(C)c1 (stereo not drawn) ?
HEK293 NFkB inh: 5; M1 agonist: 0.61; M1 antagonist: 13*; D1 allo mod: -0.096; Jurkat viability: 3; hDAT+cocaine: 0.23

What do the screens show for `COc1cc(C(=O)OCC(=O)c2cc(C)n(C)c2C)cc(NC(=O)c2ccco2)c1OC`?
HEK293 NFkB inh: 11; M1 agonist: 0.11; M1 antagonist: 0.047; D1 allo mod: 0.0081; Jurkat viability: 6; hDAT+cocaine: -1.1

How did CCN(CC)c1ccc2cc(C(=O)Nc3cccnc3N3CCOCC3)c(=O)oc2c1 do in these assays?
HEK293 NFkB inh: 8; M1 agonist: 7.7*; M1 antagonist: -0.39; D1 allo mod: 0.16

Results for Cc1ccccc1-n1nc(C)c2cc(C(=O)NCc3cccnc3)sc21 ?
HEK293 NFkB inh: 7; M1 agonist: -0.11; M1 antagonist: -0.36; D1 allo mod: -4.7*; Jurkat viability: 8; hDAT+cocaine: -0.047

Results for CCN1c2ccccc2-c2nc3ccccc3n2C1c1cccnc1 (stereo not drawn) ?
HEK293 NFkB inh: 11; M1 agonist: 0.096; M1 antagonist: 0.59; D1 allo mod: 0.34; Jurkat viability: -6; hDAT+cocaine: 0.081

Results for CC(C)(C)C(=O)Nc1ccc(-c2cn3ccsc3n2)cc1 ?
HEK293 NFkB inh: 12; M1 agonist: -0.13; M1 antagonist: -0.038; D1 allo mod: -5.4*; Jurkat viability: 7

What do the screens show for `Cc1ccc(-n2c(=O)[nH]cc(C(=O)Nc3ccc4c(c3)OCCO4)c2=O)cc1`?
HEK293 NFkB inh: 11; M1 agonist: 0.095; M1 antagonist: -0.5; D1 allo mod: -5*; Jurkat viability: -7; hDAT+cocaine: 0.75

Results for O=c1oc2c(CN3CCCCCC3)c(O)ccc2cc1-c1nc2ccccc2[nH]1 ?
HEK293 NFkB inh: 15; M1 agonist: 248*; M1 antagonist: -17*; D1 allo mod: 0.12; Jurkat viability: 4

What do the screens show for `Cn1c(SCC(=O)Nc2cccc(Br)c2)nnc1-c1cc2ccccc2o1`?
hDAT+cocaine: -0.61

Results for CC(n1cnnn1)C12CC3CC(CC(C3)C1)C2 (stereo not drawn) ?
HEK293 NFkB inh: 6; M1 agonist: -0.51; M1 antagonist: -1; D1 allo mod: 0.86; Jurkat viability: 1; hDAT+cocaine: -0.25

Results for COc1ccccc1C(=O)Nc1ncc2c(n1)CC(c1ccco1)CC2=O (stereo not drawn) ?
HEK293 NFkB inh: 11; M1 agonist: 0.093; M1 antagonist: 1.3; D1 allo mod: 0.47; Jurkat viability: -3; hDAT+cocaine: -3.8*

How did CCOc1ccc2nc(N3CCC(C(=O)N4CCN(c5ncccn5)CC4)CC3)sc2c1 do in these assays?
HEK293 NFkB inh: 9; M1 agonist: -0.52; M1 antagonist: 0.31; D1 allo mod: -0.45; Jurkat viability: -3; hDAT+cocaine: -0.5

What do the screens show for `CCCCCn1c(SCC#N)nc2cc(C(=O)NCC3CCCO3)ccc2c1=O` (stereo not drawn)?
HEK293 NFkB inh: 4; M1 agonist: 2.5*; M1 antagonist: 0.0015; Jurkat viability: 1; hDAT+cocaine: 0.029

How did Cc1cnc(C(=O)OCC(=O)NCCc2ccccc2)cn1 do in these assays?
hDAT+cocaine: -0.11

What do the screens show for `O=S(=O)(CCSc1ccccn1)c1nc2ccccc2s1`?
HEK293 NFkB inh: 24; M1 agonist: 0.12; M1 antagonist: 0.32; D1 allo mod: -0.99; Jurkat viability: 50*; hDAT+cocaine: -0.15

Results for CCN(CC)C(=O)CSc1nc2ccccc2c(=O)n1-c1ccccc1OC ?
HEK293 NFkB inh: 29; M1 agonist: 0.86; M1 antagonist: 0.45; Jurkat viability: -6; hDAT+cocaine: 1.9*

Screening results deposited in PubChem BioAssay by several laboratories.
